The source of these data is ChEMBL document CHEMBL1799977, “Discovery of MK-0952, a selective PDE4 inhibitor for the treatment of long-term memory loss and mild cognitive impairment” (Bioorg Med Chem Lett, 2010).

Data set [1] is described as follows: Ratio IC50 for PDE4 activity in human whole blood to IC50 for PDE4. It counts as tissue-based. In short, it runs like this: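 Ratio of two IC50s. The numerator is from human whole blood stimulated with LPS, read as inhibition of TNF-α release. The denominator (PDE4QT) is the mean of the IC50s on the PDE4A, B and D catalytic domains. These were expressed as GST constructs in Sf9 cells by baculovirus. Each IC50 is the average of at least two experiments.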

For data set [2], the target named is 3',5'-cyclic-AMP phosphodiesterase 4A (Homo sapiens, UniProt P27815). Description: Inhibition of PDE4A. Particulars: pooled result: one value given for 3 cell lines, strains, targets or settings. In a few lines:
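Catalytic domains of PDE4A, B and D expressed as GST constructs in SF9 cells (baculovirus). IC50s are averages of at least two experiments.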

Data set [3] in a line: (§1) Half life in Sprague-Dawley rat at 10 mg/kg, po and 5 mg/kg, iv. Type of data set: ADME, organism-based. Particulars: Sprague-Dawley, in vivo.
Data set [4] in a line: (§2) Oral bioavailability in Sprague-Dawley rat at 10 mg/kg. Type of data set: ADME, organism-based. Particulars: Sprague-Dawley, in vivo.
Another data set addresses Phosphodiesterase 4 (Homo sapiens, UniProt P27815+Q08499+Q07343+Q08493). The data set is described as follows: Inhibition of PDE4 activity in human whole blood assessed as inhibition of LPS-induced TNF-alpha release.
For data set [5], the system named is Rattus norvegicus. Described as §1. To be noted: in vivo. Type of data set: ADME, organism-based.
The test system of data set [6] is Rattus norvegicus. The data set is described as §2. Particulars: in vivo. It counts as ADME, organism-based.
In data set [7] the test system is Rattus norvegicus. Description: Cognitive enhancing effect in Lister rat assessed as recognition of novel object at 0.01 mg/kg, po pretreated 90 mins before sample phase by novel object recognition test. It counts as functional, organism-based. Also on record: dose 0.01 mg/kg. In a few lines: (§3)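 Novel object recognition in rats. Oral dosing in 0.5% methocel 90 min before the sample trial, which ended at 25 s of exploration or 3 min. Choice trial followed with a familiar and a novel object. d2 score = (novel − familiar)/total exploration. n = 21–24; Newman–Keuls test.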

Data set [8] deals with Rattus norvegicus. Description: Cognitive enhancing effect in Lister rat assessed as recognition of novel object at 0.1 mg/kg, po pretreated 90 mins before sample phase by novel object recognition test. Type of data set: functional, organism-based. Also on record: dose 0.1 mg/kg. In a few lines: as §3
Data set [9] in a line: Drug level in rat plasma at 5 mg/kg, po measured 90 mins post dose. Details: dose 5 mg/kg, route oral. It counts as ADME, organism-based.
Data set [10] can be described thus: Drug level in rat brain at 0.1 mg/kg, po measured 90 mins post dose. Type of data set: ADME, organism-based. Also on record: dose 0.1 mg/kg, route oral. To be noted: read-out: Drug uptake.
A short description of data set [11]: Drug level in rat brain at 1 mg/kg, po measured 90 mins post dose. It counts as ADME, organism-based. Details: dose 1 mg/kg, route oral. To be noted: read-out: Drug uptake.
A short description of data set [12]: Drug level in rat brain at 5 mg/kg, po measured 90 mins post dose. Type of data set: ADME, organism-based. Also on record: dose 5 mg/kg, route oral. Particulars: read-out: Drug uptake.
The nature of data set [13]: Drug level in rat plasma at 1 mg/kg, po measured 90 mins post dose. It counts as ADME, organism-based. Details: dose 1 mg/kg, route oral.
The nature of data set [14]: Drug level in rat plasma at 0.5 mg/kg, po measured 90 mins post dose. It counts as ADME, organism-based. Also on record: dose 0.5 mg/kg, route oral.
Data set [15] can be described thus: Drug level in rat brain at 0.5 mg/kg, po measured 90 mins post dose. Type of data set: ADME, organism-based. Also on record: dose 0.5 mg/kg, route oral. Particulars: read-out: Drug uptake.
A short description of data set [16]: Drug level in rat plasma at 0.1 mg/kg, po measured 90 mins post dose. It counts as ADME, organism-based. Also on record: dose 0.1 mg/kg, route oral.
A short description of data set [17]: Drug level in rat brain at 10 mg/kg, po measured 90 mins post dose. Type of data set: ADME, organism-based. To be noted: read-out: Drug uptake. Details: dose 10 mg/kg, route oral.
Data set [18] is described as follows: Drug level in rat plasma at 10 mg/kg, po measured 90 mins post dose. Type of data set: ADME, organism-based. Also on record: dose 10 mg/kg, route oral.

The term IC50 denotes the concentration that gives 50% inhibition. Broadly, the half-life is the time in which the quantity being followed falls by half. Read a high half-life as slow loss. For orientation: bioavailability means the share of a dose that reaches the circulation, judged against a reference dose that is usually intravenous. A high value points to good availability.

Calls of active or inactive are those of the source. No cut-off for these calls is given here. Bounds are passed on as bounds.

Chain of 3',5'-cyclic-AMP phosphodiesterase 4A (P27815 whole entry, the tested form may be a part): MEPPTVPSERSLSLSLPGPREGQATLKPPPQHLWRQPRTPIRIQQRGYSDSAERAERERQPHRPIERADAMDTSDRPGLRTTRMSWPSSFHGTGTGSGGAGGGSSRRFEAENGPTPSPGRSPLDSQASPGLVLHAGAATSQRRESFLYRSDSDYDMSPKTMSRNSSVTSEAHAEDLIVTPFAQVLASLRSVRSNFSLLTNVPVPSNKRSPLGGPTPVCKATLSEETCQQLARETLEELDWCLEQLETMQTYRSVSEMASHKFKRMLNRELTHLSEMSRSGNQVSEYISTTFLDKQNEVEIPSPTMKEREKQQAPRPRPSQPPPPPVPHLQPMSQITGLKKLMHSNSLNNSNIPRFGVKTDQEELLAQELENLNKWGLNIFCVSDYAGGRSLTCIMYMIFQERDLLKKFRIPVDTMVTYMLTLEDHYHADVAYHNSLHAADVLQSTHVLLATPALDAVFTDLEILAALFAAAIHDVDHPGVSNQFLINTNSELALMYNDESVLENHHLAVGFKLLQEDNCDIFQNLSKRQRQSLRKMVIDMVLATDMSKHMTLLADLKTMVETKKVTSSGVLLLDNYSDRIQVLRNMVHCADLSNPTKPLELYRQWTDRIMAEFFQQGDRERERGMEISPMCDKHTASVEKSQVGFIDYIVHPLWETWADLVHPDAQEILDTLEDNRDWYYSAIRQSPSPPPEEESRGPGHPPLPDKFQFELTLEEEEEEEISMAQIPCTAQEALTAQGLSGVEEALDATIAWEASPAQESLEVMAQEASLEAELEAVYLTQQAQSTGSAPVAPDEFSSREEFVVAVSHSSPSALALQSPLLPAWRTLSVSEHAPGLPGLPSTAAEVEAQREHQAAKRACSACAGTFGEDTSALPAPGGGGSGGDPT

Turning to `O=C(NC1CC1)c1cn(-c2cccc(-c3ccc(C4CC4C(=O)O)cc3)c2)c2ncccc2c1=O` (racemic) [listing 1 of 2 here], in data set [1], the Ratio IC50 was 526.

Turning to `O=C(NC1CC1)c1cn(-c2cccc(-c3ccccc3C3CC3C(=O)O)c2)c2ncccc2c1=O` (racemic), the IC50 worked out at 4.6 nM in [2] and 1300 nM on Phosphodiesterase 4. In addition, the half-life in [3] is 4.7 h. Besides, the Ratio IC50 in [1] was determined as 282. The bioavailability in data set [4] was 35%.

Turning to `O=C(NCC1CC1)c1cn(-c2cccc(-c3ccc(C4CC4C(=O)O)cc3)c2)c2ncccc2c1=O` (racemic), the results for the half-maximal inhibitory concentration (IC50) (in [2]; on Phosphodiesterase 4) were 0.35 nM and 200 nM, respectively. Also, the Ratio IC50 in data set [1] was 571.

In the case of `O=C(NC1CC1)c1cn(-c2cccc(-c3ccc(C4CC4C(=O)O)cc3)c2)c2ncccc2c1=O` (cis isomer) [listing 1 of 2 here], in data set [1], the Ratio IC50 came to 100.

In the case of `O=C(NC1CC1)c1cn(-c2cccc(-c3ccc(C4CC4c4nnn[nH]4)cc3)c2)c2ncccc2c1=O` (racemic), the IC50 was 0.55 nM in data set [2] and greater than 5000 nM on Phosphodiesterase 4. Besides, the half-life in data set [3] is 2.4 h. For the same compound, the Ratio IC50 in data set [1] is greater than 9090. Also, the bioavailability in [4] amounted to 5%.

For `O=C(NCC(F)(F)F)c1cn(-c2cccc(-c3ccc(C4CC4C(=O)O)cc3)c2)c2ncccc2c1=O` (racemic), the concentration for half-maximal inhibition (IC50) in [2] was determined as 0.51 nM; at Phosphodiesterase 4, 510 nM. The half-life in [3] was 3.2 h. The Ratio IC50 in [1] is 1080. The compound further came in with a bioavailability in [4] of 25%.

Regarding `O=C(NC1CC1)c1cn(-c2cccc(-c3cccc(C4CC4C(=O)O)c3)c2)c2ncccc2c1=O` (racemic), the results for the IC50 (in data set [2]; on Phosphodiesterase 4) were 0.54 nM and 110 nM, respectively. In data set [3], the half-life is 1 h. The Ratio IC50 in data set [1] stood at 203. Further, the bioavailability in data set [4] worked out at 100%.

`O=C(NC1CC1)c1cn(-c2cccc(-c3ccc(C4CC4C(=O)O)cc3)c2)c2ncccc2c1=O` (racemic) [listing 2 of 2 here]: the IC50 was 0.57 nM in data set [2] and 300 nM on Phosphodiesterase 4. The same compound returned a t1/2 in the data set with Rattus norvegicus [5] of 1.7 h. In the data set on Rattus norvegicus [6], this compound showed an F of 78%.

Consider `CC(C)(c1cc(-c2cccc(-c3ccc(C4CC4C(=O)O)cc3)c2)c2ncccc2c1)S(C)(=O)=O` (single isomer, unassigned; enantiomer A), for which the IC50 came out at 0.54 nM in [2] and 1400 nM on Phosphodiesterase 4.

For the compound `CC(C)(c1cc(-c2cccc(-c3ccc(C4CC4C(=O)O)cc3)c2)c2ncccc2c1)S(C)(=O)=O` (single isomer, unassigned; enantiomer B), the half-inhibitory concentration (IC50) was determined as 0.32 nM in [2] and 600 nM at Phosphodiesterase 4.

For the compound `CC(C)(CC(=O)O)c1ccc(-c2cccc(-n3cc(C(=O)NC4CC4)c(=O)c4cccnc43)c2)cc1`, the values for the IC50 (in data set [2]; on Phosphodiesterase 4) were 0.85 nM and 75 nM, respectively. This compound gave a half-life in data set [3] of 5.1 h. In data set [1], the Ratio IC50 stood at 88. In [4], this compound registered a bioavailability of 62%.

Regarding `CC1(NC(=O)c2cn(-c3cccc(-c4ccc(C5CC5C(=O)O)cc4)c3)c3ncccc3c2=O)CC1` (racemic), the values for the concentration for half-maximal inhibition (IC50) (in [2]; at Phosphodiesterase 4) were 0.58 nM and 280 nM, respectively. In data set [3], this compound showed a half-life of 4.1 h. The Ratio IC50 in data set [1] worked out at 482. The bioavailability in data set [4] came out at 58%.

`CC(C)(C)NC(=O)c1cn(-c2cccc(-c3ccc(C4CC4C(=O)O)cc3)c2)c2ncccc2c1=O` (racemic): the figures for the IC50 (in data set [2]; at Phosphodiesterase 4) were 32 nM and greater than 40000 nM, respectively. For the same compound, the Ratio IC50 in [1] is greater than 1140.

Consider `O=C(NC1CCC1)c1cn(-c2cccc(-c3ccc(C4CC4C(=O)O)cc3)c2)c2ncccc2c1=O` (racemic), for which the IC50 in data set [2] was 0.52 nM; on Phosphodiesterase 4, 220 nM. In data set [3], this compound showed a half-life of 2.4 h. The Ratio IC50 in [1] worked out at 432. The compound further gave a bioavailability in data set [4] of 20%.

Consider `O=C(NC1CC1)c1cn(-c2cccc(-c3ccc([C@@H]4C[C@H]4C(=O)O)cc3)c2)c2ncccc2c1=O`, for which the IC50 in [2] came out at 1 nM; at Phosphodiesterase 4, 1000 nM. Besides, in data set [1], the Ratio IC50 is 1000.

Consider `O=C(NC1(O)CC1)c1cn(-c2cccc(-c3ccc(C4CC4C(=O)O)cc3)c2)c2ncccc2c1=O` (racemic), for which the IC50 in data set [2] amounted to 17 nM; on Phosphodiesterase 4 it was 6400 nM. Further, the Ratio IC50 in data set [1] came out at 376.

Turning to `O=C(NC1CC1)c1cn(-c2cccc(-c3ccc([C@@H]4C[C@H]4C(=O)O)c(F)c3)c2)c2ncccc2c1=O`, the result with Rattus norvegicus [7] and in the data set on Rattus norvegicus [8] was Active. The Ratio IC50 in data set [1] is 1040.

In the case of `O=C(NC1CC1)c1cn(-c2cccc(-c3ccc([C@H]4C[C@@H]4C(=O)O)c(F)c3)c2)c2ncccc2c1=O`, the results for the IC50 (in [2]; at Phosphodiesterase 4) were 0.46 nM and 150 nM, respectively. The Ratio IC50 in data set [1] was 330.

`O=C(NC1CC1)c1cn(-c2cccc(-c3ccc([C@@H]4C[C@H]4C(=O)[O-])c(F)c3)c2)c2ncccc2c1=O.[Na+]`: the concentration at 1.5 h in data set [9] is 8190 nM; in data set [10] it was 12 nM; in data set [11] it was 110 nM; in data set [12], 290 nM; in data set [13], 3410 nM; in data set [14], 1340 nM. The concentration at 1.5 h came to 47 nM in data set [15], 590 nM in [16], 590 nM in data set [17] and 18800 nM in data set [18].

Take `CC(C)(Cc1ccc(-c2cccc(-n3cc(C(=O)NC4CC4)c(=O)c4cccnc43)c2)cc1)C(=O)O`: the IC50 was determined as 0.88 nM in [2] and 610 nM at Phosphodiesterase 4. This compound also showed a half-life in data set [3] of 6.1 h. Besides, the Ratio IC50 in data set [1] worked out at 693. For the same compound, in data set [4], the bioavailability worked out at 30%.

Turning to `O=C(NC1CC1)c1cn(-c2cccc(-c3ccc([C@H]4C[C@@H]4C(=O)O)cc3)c2)c2ncccc2c1=O`, the IC50 was 0.66 nM in data set [2] and 230 nM on Phosphodiesterase 4. The Ratio IC50 in [1] was 350.

`O=C(NC1CC1)c1cn(-c2cccc(-c3ccc(C4CC4C(=O)O)cc3)c2)c2ncccc2c1=O` (cis isomer) [listing 2 of 2 here]: the IC50 amounted to 1.6 nM in data set [2] and 160 nM on Phosphodiesterase 4. Also, in the data set with Rattus norvegicus [5], the t1/2 was found to be 3.9 h. In the data set with Rattus norvegicus [6], the F is 30%.
